Source: PubChem
proCasp3 act: activators of human procaspase-3 | recombinant procaspase-3 D3A, Ac-DEVD-pNA absorbance 405 nm | activation, % at 8.5 µM | hit rate 0.11% among 330,000 | AID 463141;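 active means activation above the mean of all tested compounds plus 3 SD, cut at about 21% in these data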;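 further: 0% = DMSO alone and 100% = DMSO wells spiked with extra 5 µM PC-3 D3A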
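Assay system: Procaspase-3 D3A mutant, all three cleavage aspartates alanine. Buffer or medium: Zinc-free HEPES saline buffer with Triton X-100. Times: 1 h compound preincubation, 2 h substrate hydrolysis at 25 °C. Measured by: 405 nm absorbance of p-nitroaniline, reads at 0 and 120 min. Read-out basis: percent activation relative to control range. Replicates: singlicate.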
aDG glyco act: increases alpha dystroglycan glycosylation. Pro5-aDG cells, alpha-DG glycosylation AlphaScreen (IIH6); 0% Pro5, 100% B10-LARGE cell signal. activation, % at 10 µM. hit rate 0.22% among 360,000. AID 624168;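 active means activation of at least 8% versus controls, or a plate z-score of at least 8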;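 further: Pro5 are CHO cells carrying HIG-tagged alpha-DG that lacks glycosylation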
CaV13 FRET inh: Disruptors of the CACNA1D IQ motif to Ca2+-dependent inactivation inhibitor domain association, primary screening, Förster resonance energy transfer in intact living … | HEK cells, CFP/YFP FRET ICDI-IQ, plate reader, 10 min; percent FRET-ratio fall versus neutral wells | inhibition, % at 12.3 µM | hit rate 0.098% among 340,000;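 active means mean replicate inhibition of at least 30% and at least 1% of replicates passing that level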;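 further: 0% = median of the neutral control wells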
proCasp7 act: counter-screen for procaspase-3 activators: activators of human procaspase-7 | hit rate 0.093% among 330,000 | recombinant procaspase-7, Ac-DEVD-pNA absorbance 405 nm; D23A/D198A/D206A triple mutant, cannot self-cleave; scale: DMSO 0, 5 µM enzyme 100 | AID 463210 | activation, % at 8.5 µM | P55210;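 active means percent activation above the screen-wide mean plus 3 SD, cut at about 25% in these data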
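Assay system – Uncleavable procaspase-7 mutant enzyme · Quantity – 2 µM procaspase-7 mutant as dispensed · Times – 1 h preincubation, 2 h reaction · Dosing – single nominal 8.5 µM compound dose, 0.8% DMSO final · Buffer or medium – Zinc-free 50 mM HEPES buffer, pH 7.4, with NaCl and Triton X-100 · Detection – Epi-absorbance of released pNA at 405 nm, two timepoints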
GRK2 aptamer HTS: human GRK2 inhibition via aptamer displacement; inhibition of aptamer binding, % at 10 µM; bead flow cytometry, FAM-aptamer displacement from GRK2; P25098; hit rate 0.59% among 330,000; AID 488847;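 active means inhibition of aptamer binding above 40%, roughly 3 SD of noise, on plates passing a quality check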;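 further: median bead fluorescence of bound FAM aptamer so fluorescent compounds give negative values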
Target sequence (P25098 whole entry, looked up): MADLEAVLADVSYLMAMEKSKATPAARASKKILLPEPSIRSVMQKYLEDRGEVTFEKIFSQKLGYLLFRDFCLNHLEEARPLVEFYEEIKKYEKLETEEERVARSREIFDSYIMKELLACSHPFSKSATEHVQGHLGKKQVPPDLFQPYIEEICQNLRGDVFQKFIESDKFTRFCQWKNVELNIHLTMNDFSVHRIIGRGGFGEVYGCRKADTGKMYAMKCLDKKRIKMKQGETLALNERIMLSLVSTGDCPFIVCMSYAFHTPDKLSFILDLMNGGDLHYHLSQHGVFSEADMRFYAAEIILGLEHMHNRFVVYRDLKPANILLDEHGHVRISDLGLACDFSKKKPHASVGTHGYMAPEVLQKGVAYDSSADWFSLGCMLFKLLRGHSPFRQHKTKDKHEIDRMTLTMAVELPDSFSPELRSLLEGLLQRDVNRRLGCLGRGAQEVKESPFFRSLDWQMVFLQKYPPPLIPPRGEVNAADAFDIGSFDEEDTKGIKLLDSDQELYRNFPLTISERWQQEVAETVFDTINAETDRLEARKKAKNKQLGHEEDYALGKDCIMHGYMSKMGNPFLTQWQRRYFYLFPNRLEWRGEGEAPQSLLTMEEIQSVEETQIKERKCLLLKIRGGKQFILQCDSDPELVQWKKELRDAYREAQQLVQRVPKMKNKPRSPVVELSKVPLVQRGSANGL
T cell HTS: T cell immune modulators affecting CD8 T cell-vesicle binding. response (vesicle binding), % at 7 µM. hit rate 0.068% among 330,000. 2C CD8+ T cell-vesicle binding, flow cytometry; hits give low values;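 active means response, share of CD8 T cells binding vesicles, and their 90th percentile fluorescence all below set limits, cut at about 80% in these data, passing the limit was not always enough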;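 further: values below 100% mean blocked vesicle binding to the CD8+ T cells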
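Assay system: 2C TCR transgenic mouse naive CD8+ T cells, MACS-purified | Read-out: CD8+ gate FL2 mean fluorescence as % of same-row positive control | Signal: High-throughput flow cytometry with anti-B7-1 and anti-CD8 staining | Timing: Binding step 1.5 h, 37 °C, antibody labelling 20 min, ice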
PC3 dual counter: counter-screen: procaspase-3 (human) activation; shares compounds with proCasp7 act; recombinant PC-3 D3A, Ac-DEVD-pNA absorbance 405 nm; aspartates 9, 28, 175 changed to alanine; 100% = enzyme control; activation, % at 8.5 µM; 290 tested, under 10 active;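 active means mean percent activation across triplicates above a set limit taken from the earlier primary procaspase-3 screen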;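 further: 0% = DMSO wells and 100% = DMSO wells with 5 µM added PC-3 D3A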
Procasp7 act: confirmation of dual procaspase activators: human procaspase-7 activation. shares compounds with proCasp7 act. recombinant procaspase-7, Ac-DEVD-pNA absorbance 405 nm; D23A/D198A/D206A mutant that cannot self-cleave. activation, % at 8.5 µM. 290 tested, under 10 active;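 active means mean activation above a set limit carried over from the earlier primary screen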;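 further: 0% = DMSO only and 100% = DMSO with added 5 µM PC-7 enzyme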
Active calls of the source: *; i = inactive; · = not tested or not shown. Compounds with a hit are over-represented: about 1.1% of the library has one in this group of screens.

SMILES	proCasp3 act	aDG glyco act	CaV13 FRET inh	proCasp7 act	GRK2 aptamer HTS	T cell HTS	PC3 dual counter	Procasp7 act
Cc1cccc(-n2c(SCC(=O)O)nc3sc4c(c3c2=O)CCC4)c1	4.7	-0.1	-1.0	-5.2	0.0	153.1	·	·
Cc1ccc2nc(SCC(=O)Nc3cccc(Cl)c3)nc(=O)n2c1	5.5	0.4	-4.9	12.8	1.0	247.2	·	·
Cc1cccn2c(=O)c(/C=C(\C#N)C(=O)NC3CCS(=O)(=O)C3)c(N3CC(C)OC(C)C3)nc12 (stereo not drawn)	-7.5	-0.1	2.8	-1.8	0.0	311.0	·	·
CC(C)c1ccc(N=Cc2c(O)c3ccccc3oc2=O)cc1	21.8*	0.1	1.3	29.8*	0.0	171.6	-28.7	-34.1
Cc1ccc(C(=O)N/N=C/C2=Cc3ccccc3OC2C)cc1 (stereo not drawn)	-0.7	0.8	-4.4	33.6*	0.0	690.8	-0.4	0.8
O=C(CSc1c2c(nc3ccccc13)CCCC2)NCc1ccco1	1.9	0.4	-2.6	-3.7	0.0	722.2	·	·
CCOc1cc(C2C(C(=O)OC)=CN(Cc3ccc(Cl)cc3)C=C2C(=O)OC)ccc1O	27.4*	0.1	-13.1	56.1*	2.0	348.1	-1.5	-2.6
COc1cc(OC)c(OC)cc1/C=C1/Cc2ccccc2C1=O	13.3	0.5	-15.4	27.6*	2.0	i	-1.2	0.7
COc1ccc(CNC(=O)C2CCN(c3cc(C(=O)Nc4cccc(OC)c4)ccn3)CC2)cc1	6.1	0.4	-5.4	52.9*	0.0	324.5	0.2	3.6
Cc1ccc(S(=O)(=O)c2cc(C#N)c(=O)[nH]c2N)cc1	14.4	-0.1	-3.6	28.2*	8.0	730.9	-28.4	-34.9
CCOc1ccccc1N=Cc1c(O)c2ccccc2oc1=O	20.5	-0.1	12.4	34.7*	0.0	134.4	-30.0	-34.4
O=C(NCC1OCCc2ccccc21)c1ccc(NC(=O)c2ccc(Cl)cc2Cl)cc1 (stereo not drawn)	0.5	-0.2	-5.1	9.8	1.0	211.7	·	·
CCOc1cc(-c2c(C#N)c(N)nc3c2CCc2ccccc2-3)ccc1O	3.0	0.0	-4.3	26.3*	1.0	226.2	-0.1	-4.9
COc1ccc(Cl)cc1N=Cc1c(O)c2ccccc2oc1=O	19.3	0.1	-21.8	41.7*	2.0	168.4	-5.1	-4.3
Cc1cc(Br)c2c(c1)C1(OCCO1)C(=O)N2	3.6	0.0	-14.0	3.3	0.0	544.5	·	·
COc1ccc(OC(=O)C2CC(=O)N(c3ccc(C)cc3)C2)cc1 (stereo not drawn)	2.3	-0.1	-0.2	5.2	0.0	i	·	·
COc1ccc(Cn2ccnc2SCC(=O)Nc2nnc(C)s2)cc1	4.5	-0.1	-5.9	-3.0	1.0	249.8	·	·
COC(=O)c1cc2c(c3c4cc(C#N)ccc4n(S(=O)(=O)c4ccc(C)cc4)c13)C(=O)N(C)C2	·	·	-3.8	·	·	·	·	·
Cc1cc(C)c2c(N)c(C(=O)N/N=C/c3ccccc3)sc2n1	35.2*	0.1	-2.5	32.1*	0.0	318.1	-28.3	-35.8
CC1=CC(O)(c2ccccn2)P(=O)(c2ccccc2)C=C1C (stereo not drawn)	·	·	-9.6	·	·	·	·	·
COC(=O)c1cc(=O)n2c(sc3ccccc32)c1C#N	19.2	0.1	-4.5	26.2*	1.0	226.0	-28.7	-35.4
CCOC(=O)c1ccc2nc(Nc3nc4ccc(F)cc4s3)sc2c1	20.4	2.2	-13.4	30.6*	6.0	302.2	-27.2	-35.4
C[C@H]1[C@@H]2C[C@@]3(O[C@H](c4ccc(C(F)(F)F)cc4)N=C3C[C@@H]1c1ccccc1)N(Cc1ccncc1)C2=O	·	·	-4.2	·	·	·	·	·
Cc1ccc(C(=O)NCc2cccnc2)cc1S(=O)(=O)N1CCCCCC1	1.4	-0.1	-2.2	3.4	0.0	463.9	·	·
COC(=O)C1=C(C)N(C)C(=NCc2cc(OC)c(OC)c(OC)c2)NC1c1cccc(F)c1 (stereo not drawn)	·	·	-10.3	·	·	·	·	·
SMILES	proCasp3 act	aDG glyco act	CaV13 FRET inh	proCasp7 act	GRK2 aptamer HTS	T cell HTS	PC3 dual counter	Procasp7 act
COc1cccc(NC(=O)c2ccnc(N3CCC(C(=O)NCc4cc(OC)ccc4OC)CC3)c2)c1	3.5	0.4	·	33.5*	2.0	623.7	5.9	9.0
O=C(CSc1n[nH]c(=O)n1-c1ccc2c(c1)OCCO2)Nc1ccccc1	2.3	-0.1	-4.6	6.9	0.0	i	·	·
COc1ccc(C(=O)C2CN(c3ccccc3)CC2c2ccc(Cl)cc2)cc1 (stereo not drawn)	13.5	-0.2	·	28.9*	0.0	326.4	2.9	2.2
Cn1nc(C(=O)NNC(=O)c2cccc(Cl)c2)c2ccccc2c1=O	10.1	-0.1	-13.6	25.9*	3.0	302.4	2.4	-0.8
Cc1c(C(=O)N2CCN(C(c3ccccc3)c3ccccc3)CC2)oc2ccccc12	8.3	0.1	-16.2	2.7	3.0	325.6	·	·
COC(=O)[C@@]1(Cc2ccccc2)[C@H]2c3cc(C(=O)N4CCCC4)n(CCSCCO)c3C[C@H]2CN1C(=O)c1ccccc1	6.7	·	·	-4.0	0.0	253.9	·	·
CC(C)CNS(=O)(=O)c1ccc(CCC(=O)N2CCC(C(N)=O)CC2)cc1	2.8	0.0	-11.9	5.7	6.0	350.9	·	·
COC(=O)C1=C(C)N(Cc2ccccc2C(F)(F)F)C(=NCc2ccc(C(F)(F)F)cc2)NC1c1ccc(Cl)cc1 (stereo not drawn)	·	·	-2.5	·	·	·	·	·
Cc1ccc(N)cc1NC(=O)CN1CCOCC1	12.9	-0.1	-3.4	26.1*	2.0	555.3	2.5	-1.0
COc1cc2c(cc1OC)C1(C)N(CC2)C(C(C)=O)=NN1c1ccc(Cl)cc1 (stereo not drawn)	28.4*	0.0	-19.9	36.9*	0.0	i	-27.8	-36.0
Cc1cccc(C2=NN(c3ccccc3)[C@H](CO)[C@H]2c2ccccc2)c1	20.3	3.5	·	34.6*	2.0	·	-30.5	-34.4
OC[C@@H]1[C@@H](c2ccc(F)cc2)C(c2ccccc2)=NN1c1ccccc1	30.4*	0.5	-6.2	34.3*	0.0	·	-30.4	-34.9
O=S(=O)(Nc1cc(C(F)(F)F)ccc1N1CCOCC1)c1ccccc1	-3.8	-0.1	-20.9	5.5	1.0	424.0	·	·
O=C1[C@H]2C(c3ccccc3)=NN(c3ccccc3)[C@H]2C(=O)N1c1ccccc1	31.8*	0.0	-5.1	39.9*	3.0	496.1	-30.6	-36.0
COC(=O)C1=C(C)N(Cc2cccc(C(F)(F)F)c2)C(=NCc2ccc(C(F)(F)F)cc2)NC1c1cccc(C(F)(F)F)c1 (stereo not drawn)	·	·	-3.6	·	·	·	·	·
O=C(CCCCC(=O)NCc1cccs1)NCc1cccs1	1.6	-0.1	-5.2	-0.2	1.0	246.0	·	·
